Shown are actives, neighbours in structure and some others; about 0.72% of the full set was active somewhere.
bIAP inhibitor: intestinal alkaline phosphatase (bovine) inhibition | 190,000 tested, under 10 active | AID 1019 | inhibition, % at 20 µM | purified bovine IAP, CDP-star luminescence, 30 min;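 active = over 50% inhibition of intestinal alkaline phosphatase at 20 µM in the single-dose screen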
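System: Purified bovine intestinal alkaline phosphatase (IAP) enzyme | Input: IAP diluted 1/65,000,000 in the well | Also added: CDP-star chemiluminescent phosphatase substrate, 30 µM final | Dosing: 20 µM single dose | Times: Enzyme reaction for 30 min at room temperature | Detection: Luminescence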
hIAP activ: increases human intestinal alkaline phosphatase activity; P09923; AID 2524; 0.16% of 330,000 active; purified human IAP, CDP-Star luminescence, 30 min; stronger effect = higher value; 1 = vehicle-only enzyme, 0 = enzyme-free background; activation factor at 10 µM;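 active = activation factor of the enzyme at least 2-fold when tested at 20 µM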
Target sequence (P09923 whole entry, looked up): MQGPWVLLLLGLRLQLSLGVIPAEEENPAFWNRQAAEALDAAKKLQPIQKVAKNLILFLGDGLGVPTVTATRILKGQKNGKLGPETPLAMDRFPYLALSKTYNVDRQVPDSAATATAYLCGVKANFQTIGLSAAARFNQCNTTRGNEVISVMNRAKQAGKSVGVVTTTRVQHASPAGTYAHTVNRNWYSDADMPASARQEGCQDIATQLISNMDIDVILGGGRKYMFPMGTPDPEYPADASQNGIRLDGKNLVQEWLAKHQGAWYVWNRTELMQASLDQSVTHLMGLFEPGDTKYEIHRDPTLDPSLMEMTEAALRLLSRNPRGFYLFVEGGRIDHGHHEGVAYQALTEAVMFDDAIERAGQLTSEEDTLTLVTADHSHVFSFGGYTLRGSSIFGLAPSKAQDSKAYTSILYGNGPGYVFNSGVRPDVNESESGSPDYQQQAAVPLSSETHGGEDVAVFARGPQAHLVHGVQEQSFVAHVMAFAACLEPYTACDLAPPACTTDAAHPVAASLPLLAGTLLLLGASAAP
hIAP block: human IAP inhibition; purified IAP, CDP-Star luminescence, 30 min; inhibition, % at 10 µM; 0.12% of 330,000 active; AID 2544;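 active = inhibition reaching a set limit with compound at 10 µM in the primary screen, cut at about 35% in these data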
bIAP activator: intestinal alkaline phosphatase (bovine) activation; activation factor at 20 µM; 0.17% of 200,000 active; AID 1016; purified bovine IAP, CDP-star luminescence, 30 min; stronger effect = higher value; fold of DMSO-control signal, blank-subtracted;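 active = activation factor of 2 or more at 20 µM, a signal rise over negative controls twice the positive control's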
mIAP block: mouse IAP inhibition; purified mouse IAP, CDP-Star luminescence, 30 min; 0.2% of 330,000 active; AID 2806; inhibition, % at 10 µM;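 active = inhibition of at least 40% at 10 µM in the primary screen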
mIAP act: mouse IAP activation; AID 2805; activation factor at 10 µM; 0.24% of 330,000 active; muIAP, CDP-Star luminescence, 30 min; stronger effect = higher value; 1 = vehicle-only enzyme signal, 0 = enzyme-free wells;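 active = activation factor of at least 2 at 20 µM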
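System: mouse IAP enzyme. Reagent: CDP-Star chemiluminescent phosphatase substrate. Benchmarks: DMSO wells, no-enzyme wells. Times: 30 min enzyme-substrate-compound incubation at room temperature. Detection: luminescence from enzymatic CDP-Star hydrolysis. Doses: test compounds delivered from DMSO solution.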
mIAP inh conf: mouse IAP inhibition confirmation; 4.7% of 11,000 active; purified mouse IAP, CDP-Star luminescence, 30 min; shares compounds with mIAP block; inhibition, % at 10 µM;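 active = inhibition of at least 40% at 10 µM in either of the two replicates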
Numbers stand for hits; 0 = inactive; - = no result shown.

SMILES | bIAP inhibitor | hIAP activ | hIAP block | bIAP activator | mIAP block | mIAP act | mIAP inh conf
CCN(CC)c1ccc(S(=O)(=O)N2CCOCC2)cc1NC(=O)Nc1ccccc1 | - | 0 | 0 | - | 0 | 4.7 | 0
Cc1cc(NC(=O)Nc2ccc(Cl)c(Cl)c2)n(-c2ccccc2)n1 | - | 0 | 0 | - | 0 | 4.27 | 0
CC(Cc1ccc(O)c(O)c1)C(C)Cc1ccc(O)c(O)c1 (stereo unspecified) | - | 0 | 0 | - | 58.3 | 0 | 50.6
CCN(c1ccccc1)S(=O)(=O)c1cccc(C(=O)Nc2ccc(C)cn2)c1 | - | 0 | 0 | - | 0 | 0 | -
COc1ccc(-c2csc(NC(=O)C3CSC4(C)CCC(=O)N34)n2)c(OC)c1 (stereo unspecified) | - | 0 | 0 | - | 0 | 0 | -
COc1cc([N+](=O)[O-])ccc1NC(=O)COC(=O)c1ccc(NC(N)=O)cc1 | - | 0 | 0 | - | 0 | 0 | -
Cc1cccc(C2=NN(c3ccccc3)[C@H](CO)[C@H]2c2ccccc2)c1 | - | - | - | - | 0 | 2.2 | 0
Cc1ccc(F)cc1CNC(=O)C1CCC(=O)N(C2CC2)C1 (stereo unspecified) | - | 0 | 0 | - | 0 | 0 | -
CC(NC(=O)CN1CCN(C(=O)c2cccs2)CC1)c1ccc(F)cc1F (stereo unspecified) | - | 0 | 0 | - | 0 | 0 | -
O=C(NCC1CCN(Cc2cccc(Cl)c2)CC1)Nc1ccccc1Cl | - | 0 | 0 | - | 0 | 2.73 | 0
Cc1cc(-c2n[nH]c(=S)n2/N=C/C=C/c2ccco2)n[nH]1 | - | 0 | 0 | - | 49 | 0 | 54
N#C/C(=C/c1ccco1)C(N)=S | - | 0 | 0 | - | 47.0 | 0 | 56.5
CCCCC1=CC2=C(c3ccco3)C(=O)C(C)(OC(=O)c3ccc(OC)cc3)C(=O)C2=CN1Cc1ccc2c(c1)OCO2 (stereo unspecified) | - | 0 | 0 | - | 44 | 0 | 50
COc1ccc(N=Nc2ccc(O)c3ncccc23)cc1 | - | 0 | 0 | - | 0 | 0 | -
CC1CC(C)CN(CC(O)COCc2ccccc2)C1 (stereo unspecified) | - | 0 | 0 | - | 0 | 0 | -
CC(=O)NCc1ccc(-c2csc(N)n2)s1 | 0 | 0 | 0 | 0 | 72.4 | 0 | 77.0
NC(=O)C[C@H](NC(=O)c1ccc(Cl)cc1)C(=O)OCc1ccccc1 | - | 0 | 0 | - | 0 | 0 | -
O=C(NC(C(=O)N/N=C/c1cc([N+](=O)[O-])ccc1O)c1n[nH]c(=O)c2ccccc12)c1ccccc1 (stereo unspecified) | - | 0 | 0 | - | 0 | 0 | -
O=C(O)c1ccc(N2C(=O)/C(=C/C=C/c3ccccc3)SC2=S)cc1 | 0 | 0 | 0 | 0 | 0 | 0 | -
Cc1ccc(S(=O)(=O)N(C)C[C@@H]2Oc3ccc(NC(=O)Nc4cccc5ccccc45)cc3C(=O)N([C@H](C)CO)C[C@H]2C)cc1 | - | 0 | 0 | - | 0 | 3.25 | 0
CC(/C=N/NC(=O)Cn1cnc2ccccc21)=C\c1ccccc1 | 0 | 0 | 0 | 0 | 0 | 0 | -
O=c1c(O)c(-c2ccc(O)c(O)c2)oc2cc(O)cc(O)c12 | - | 0 | 0 | - | 83 | 0 | 91
CCOC(=O)N1CCN(S(=O)(=O)c2c(C(=O)N3CCCCC3)c(C)n(C)c2C)CC1 | - | 0 | 0 | - | 0 | 0 | -
C[N+](C)(C)C(Cc1ccccc1)C(=O)[O-] (stereo unspecified) | - | 0 | 0 | - | 47.3 | 0 | 50.9
CCn1cc(CN2CCC(C(=O)Nc3cccc(-c4cccc(F)c4)c3)CC2)cn1 | - | 0 | 0 | - | 0 | 2 | 0
SMILES | bIAP inhibitor | hIAP activ | hIAP block | bIAP activator | mIAP block | mIAP act | mIAP inh conf
CC(C)CC(C(=O)Nc1cccc(O)c1)N1C(=O)c2ccccc2C1=O (stereo unspecified) | - | 0 | 0 | - | 0 | 0 | -
Cc1[nH]c2ccccc2c1C(=O)COC(=O)c1ccccc1O | - | 0 | 0 | - | 0 | 0 | -
Cc1cccc2sc(NNC(=O)c3cc(=O)c4ccccc4o3)nc12 | 0 | 0 | 0 | 0 | 0 | 0 | -
Cc1ccc(S(=O)(=O)/N=C2/NC(=O)/C(=C\c3cc(Br)cc(Br)c3O)S2)cc1 | - | 0 | 0 | - | 42.9 | 0 | 49.4
C=C(C)c1cccc(C(C)(C)NC(=O)NCCCN2CCCC2=O)c1 | 0 | 0 | 0 | 0 | 0 | 0 | -
CCc1ccc(NC(=O)NC2CCCCCCC2)cc1 | - | 0 | 0 | - | 0 | 2.7 | 0
CCOC(=O)c1ccc(NC(=O)NCCc2ccccc2OC)cc1 | 0 | 0 | 0 | 0 | 0 | 2.82 | 0
Cc1cc(NC(=O)Nc2cccc(Cl)c2)n(-c2ccccc2)n1 | - | 0 | 0 | - | 0 | 3.04 | 0
O=C(Cc1coc2ccc3ccccc3c12)Nc1nccs1 | 0 | 0 | 0 | 0 | 0 | 0 | -
Nc1c(C(=O)N/N=C/c2cccnc2)oc2nc(-c3ccccc3)cc(-c3ccco3)c12 | - | 0 | 0 | - | 0 | 0 | -
CCn1nc(NS(=O)(=O)c2ccccc2)c2cc3cc(C)ccc3nc21 | - | 0 | 0 | - | 0 | 0 | -
O=C(COC(=O)c1cccc(F)c1)NC(=O)NCc1ccccc1 | - | 0 | 0 | - | 0 | 0 | -
C#CCOCCOCCOCCNc1nc(N2CCN(C(=O)CCCCCCCCCCNC(=O)Cn3cc(C[C@@H](C)O)nn3)CC2)nc(N2CCN(C(=O)CCCCCCCCCCNC(=O)[C@@H]([C@H](C)CC)n3cc(CCCCCN)nn3)CC2)n1 | - | 0 | 0 | - | 0 | 6.1 | 0
N#Cc1c(SCC(=O)Nc2nc3ccccc3s2)sc2c(O)cc(=O)[nH]c12 | - | 0 | 0 | - | 61 | 0 | 73
COc1cccc(-c2csc(NC(=O)C3CC3)n2)c1 | 0 | 0 | 0 | 0 | 0 | 0 | -
CC(=O)Nc1ccc(S(=O)(=O)NCC(=O)NNC(=O)COc2ccccc2Cl)cc1 | - | 0 | 0 | - | 0 | 0 | -
COc1ccccc1[C@H]1C(c2ccc(F)cc2)=NN(c2ccccc2)[C@@H]1CO | - | - | - | - | 0 | 0 | -
CCc1cccc(CC)c1NC(=O)CN1C2CCCC1CC(NC(=O)Nc1cccc(OC)c1)C2 (stereo unspecified) | 0 | 0 | 0 | 0 | 0 | 2.7 | 0
COC(=O)/C=c1/s/c(=C(/C#N)C(=O)N2CCCCC2)n(-c2ccccc2)c1=O | 0 | 0 | 0 | 0 | 0 | 0 | -
O=C1/C(=C/C=C/c2ccco2)SC(=S)N1c1ccc(O)cc1 | - | 0 | 0 | - | 80 | 0 | 77
CCOC(=O)CN1C(=O)/C(=C2\SC(=S)N(NC(=O)c3cccnc3)C2=O)c2ccccc21 | - | 0 | 0 | - | 52 | 0 | 53
Nc1cc2nc3ccccc3oc-2cc1=O | - | 0 | 0 | - | 50 | 0 | 42
O=C(Nc1cc(Cl)cc(Cl)c1)Nc1cnccn1 | - | 0 | 0 | - | 0 | 2.5 | 0
Cc1ccc(NC(=O)CCNS(=O)(=O)c2ccc3[nH]c(=O)oc3c2)c(Cl)c1 | - | 0 | 0 | - | 59 | 0 | 62
CC1(C)OC(=O)C(=Cc2ccc(-c3ccc(S(N)(=O)=O)cc3)o2)C(=O)O1 | 0 | 0 | 0 | 0 | 64 | 0 | 79

Screens deposited in PubChem BioAssay by Sanford-Burnham Center for Chemical Genomics.
